# Most compounds without a hit are left out; they make up all but 2.9% or so of the library.
# MC4R barr agon = activates human MC4R beta-arrestin recruitment; activation, % at 8.9 µM; U2OS MC4R beta-arrestin complementation, luminescence; percent of melanotan II response, DMSO zero; hit rate 0.98% among 360,000; AID 540308;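 active = activation above a per-plate cutoff, the mean activation of sample wells on that plate plus 3 SD, cut at about 8% in these data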
# Target sequence (P32245 whole entry, looked up): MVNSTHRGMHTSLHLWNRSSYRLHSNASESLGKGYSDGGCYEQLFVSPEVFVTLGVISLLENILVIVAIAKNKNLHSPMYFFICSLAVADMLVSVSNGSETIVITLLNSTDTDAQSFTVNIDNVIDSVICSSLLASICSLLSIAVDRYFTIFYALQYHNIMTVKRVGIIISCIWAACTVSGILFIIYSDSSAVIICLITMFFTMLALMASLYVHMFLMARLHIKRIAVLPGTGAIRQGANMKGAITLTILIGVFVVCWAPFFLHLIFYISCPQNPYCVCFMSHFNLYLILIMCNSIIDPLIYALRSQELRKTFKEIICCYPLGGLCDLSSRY
# TAG inh = inhibitors of triacylglycerol accumulation | H9c2 cells, Nile Red lipid (TAG) fluorescence; cells loaded with 200 µM oleic acid | inhibition, % at 12.5 µM | hit rate 0.66% among 230,000;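 active = pattern-corrected inhibition of lipid staining of at least 50% with the nuclear-stain viability signal not falling by more than 50%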;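 note: 0% = DMSO wells and 100% = triacsin C control wells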
# Calb FLC = affects C. albicans growth with fluconazole | C. albicans CaCi-2 + fluconazole, Alamar Blue growth, 48 h | growth inhibition, % (no concentration beside the values) | hit rate 0.57% among 300,000 | AID 1979;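 active = growth inhibition above about 58% in most replicates, limit read from the data, passing the limit was not always enough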;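 note: all wells also contain fluconazole at 8 µg/ml as a sub-toxic cotreatment; 0% = median of DMSO wells and 100% = median of geldanamycin control wells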
# GalR3 antagonist = blocks the human galanin receptor 3; O60755; HEK293 GalR3-CNG cAMP membrane potential fluorescence; galR3 body fused to GalR1 C-terminus; inhibition, % at 3 µM; hit rate 0.44% among 360,000; AID 651719;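 active = inhibition above the screen-wide average plus 3 SD, cut at about 13% in these data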;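 note: forskolin and galanin both at EC90 stimulate the cells; cAMP rise reported by CNG channel membrane potential dye signal; 0% = forskolin plus galanin with DMSO and 100% = forskolin alone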
# Target sequence (O60755 1-299 limits assumed): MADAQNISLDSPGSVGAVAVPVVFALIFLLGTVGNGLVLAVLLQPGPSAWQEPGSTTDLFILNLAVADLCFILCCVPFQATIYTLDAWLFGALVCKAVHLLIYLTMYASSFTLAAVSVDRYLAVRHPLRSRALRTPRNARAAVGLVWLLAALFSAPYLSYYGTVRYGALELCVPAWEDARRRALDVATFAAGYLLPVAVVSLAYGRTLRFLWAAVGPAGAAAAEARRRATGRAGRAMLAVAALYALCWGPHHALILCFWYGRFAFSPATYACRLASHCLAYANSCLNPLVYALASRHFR
# MC4R antagonist = antagonists of human melanocortin 4 receptor (MC4R); P32245; MC4R-expressing cells, MTII-stimulated cAMP, LANCE TR-FRET; inhibition, % at 6.5 µM; hit rate 0.48% among 360,000;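 active = inhibition above its plate's cutoff, the mean of tested wells on that plate plus 3 SD, cut at about 29% in these data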;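 note: 0% = Melanotan II alone and 100% = Melanotan II plus saturating MCL0020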
#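 Test system: U2OS cells stably expressing human melanocortin 4 receptor (MC4R); also added: Melanotan II challenge; compound: 6.5 µM single dose; timing: 30-min compound preincubation, 1-h Melanotan II challenge, 1-h detection, room temperature; signal: Eu-cAMP/anti-cAMP TR-FRET, emission 671 nm; repeats: one well per compound, no replicates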
# Efflux pump inh = inhibitors of Candida antifungal efflux pumps expressed in yeast | hit rate 0.44% among 330,000 | inhibition, % at 10 µM | S. cerevisiae Candida pump triplex, Nile Red efflux;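 active = plate passing quality check with inhibition over a set limit, or well fluorescence over plate mean plus 4 SD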;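 note: Nile Red retained in pooled yeast measured as flow cytometry median fluorescence; 0% = buffer negative control and 100% = Enniatin B positive control; higher means more Nile Red kept so more efflux inhibition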
# Active calls of the source: *; ? = inconclusive; · = no result given.
SMILES,MC4R barr agon,TAG inh,Calb FLC,GalR3 antagonist,MC4R antagonist,Efflux pump inh
COCCN1C(=O)C(O)=C(C(=O)c2ccco2)C1c1cccc(Oc2ccccc2)c1 (configuration not stated),-1,·,99*,0,-5,0
Cc1ccc(N2CC(C(=O)OCc3nnc(-c4ccccc4)o3)CC2=O)cc1 (configuration not stated),-1,8,·,-4,4,0
Cc1ccccc1/C=N/NC(=O)c1sccc1C,-2,·,-3,6,-2,0
Cc1ccc(NCc2ccc(O)c3ncccc23)cc1C,-3,2,65*,-2,16,0
CCOc1c(Cl)cc(CNc2ccc(S(N)(=O)=O)cc2)cc1OC,0,·,5,1,-3,0
Cc1cccc(N2NC(=O)/C(=C/c3ccc(-c4ccc(Cl)c(C(=O)O)c4)o3)C2=O)c1,-3,4,103*,-8,13,·
Cc1cc(O)c(/C=N/Nc2cccc(Cl)c2)c(=O)o1,0,1,-3,-2,-3,0
O=C(Nc1ccccc1)c1ccc(-c2ccccc2Cl)o1,8.5*,-5,-4,-10,3,0
Cc1ccc(-c2nc3sc(C#N)c(N)n3c(=O)c2C#N)cc1,0,21,111*,-6,5,0
COc1cccc(C2/C(=C(/O)c3ccc(C)cc3)C(=O)C(=O)N2Cc2ccco2)c1 (configuration not stated),1,·,94*,-6,6,0
CCCCn1c(N)c(N(CC)C(=O)c2ccc([N+](=O)[O-])c(C)c2)c(=O)[nH]c1=O,1,·,-4,-5,-3,0
Cc1onc(-c2c(Cl)cccc2Cl)c1C(=O)N/N=C(\N)COc1ccc(Cl)cc1,0,24,93*,-3,6,0
Cc1cc(Br)cn2c(Cc3cccc(F)c3)c(-c3ccc(Cl)cc3)nc12,·,·,·,-7,·,·
O=C(NCc1cccc(Cl)c1)c1cccc2c(-c3cccnc3)coc12,1,-28,·,-4,-4,·
Cc1c(C(=O)OCC(=O)NCCN2C(=O)CSC2=O)cccc1[N+](=O)[O-],-2,-9,·,-7,5,0
COCCCN(Cc1cccs1)S(=O)(=O)c1csc(C(N)=O)c1,-2,·,10,-8,3,0
N#C/C(=C(/O)c1ccc([N+](=O)[O-])o1)c1nc2ccccc2[nH]1,1,78,3,-3,4,0
Cn1ccnc1/C(=N\NC(=O)c1ccccc1)c1cccc([N+](=O)[O-])c1,-1,8,?,6,-1,0
O=C1C=CC(=O)N1c1ccc2c(c1)C(NC(=O)C(F)(F)F)c1ccccc1-2 (configuration not stated),-4,-25,·,-5,71*,·
CC(C)(C)C(=O)/C(=C\c1ccc([N+](=O)[O-])cc1)n1cncn1,·,·,107*,·,·,0
NS(=O)(=O)c1ccc(N=Nc2ccc(O)c3ncccc23)cc1,-4,·,79*,4,1,0
CCOC(=O)c1sc(NC(=O)c2sccc2C)cc1C,-2,51*,-16,1,5,0
COc1ccc2nc(-c3ccccc3)[nH]c2c1,0,6,-2,-5,-3,0
C/C(=N\N1C(=O)CSC1=S)c1ccc(Br)cc1,-2,-16,73*,5,4,0
Cc1ccc(NNC(=O)c2ccno2)cc1C,0,-6,93*,2,-4,0
SMILES,MC4R barr agon,TAG inh,Calb FLC,GalR3 antagonist,MC4R antagonist,Efflux pump inh
CC(C)(C)OC(=O)N1CCC(NC(=O)c2[nH]cnc2C(=O)Nc2ccccc2F)CC1,8.3*,4,·,-1,8,·
COc1cc(-c2nc(-c3ccc(NC(=O)c4ccc(Br)o4)cc3)no2)cc(OC)c1OC,5,51*,20,-3,14,0
O=C(CN1C(=O)COc2ccccc21)N(Cc1ccccc1)Cc1ccccn1,-2,·,0,-8,14,0
CCOC(=O)c1cc(C)n(-c2c(C)n(C)n(-c3ccccc3)c2=O)c1C,0,·,-4,-5,11,0
COc1ccc(NC(=O)C(c2ccccc2F)n2c(=O)c(-c3ccco3)nc3ccccc32)cc1 (configuration not stated),·,·,·,-6,·,·
COc1ccc(-c2c(C#N)c(N)nc(Sc3ccc(Cl)cc3)c2C#N)cc1,3,54*,-17,-3,12,0
C(=N\Nc1nc2ccccc2[nH]1)/c1cccc2cccnc12,1,67*,2,5,-4,0
O=C(NN=Cc1ccc2c(c1)CCN2)c1cccs1,0,1,·,-6,-6,·
Cc1ccc2c(c1)N(CC(=O)Nc1ccccc1F)C(=O)C(C)O2 (configuration not stated),1,-2,·,-8,16,·
N#Cc1c(N)[nH]c(=S)c(C#N)c1-c1ccccc1,-3,·,5,51*,-3,0
CCOC(=O)C(=Cc1cc(=O)c(OC)co1)C(=O)OCC,4,92,94*,2,6,·
CCOC(=O)c1[nH]c2ccc(OC)cc2c1NC(=O)c1ccc2c(c1)OCO2,-1,17,10,-2,-1,0
COc1ccccc1C=NN=C(NN=Cc1ccccc1OC)NN=Cc1ccccc1OC,-2,56*,·,-6,11,·
O=C(NC(=S)Nc1ccccc1O)c1ccc(Cl)cc1Cl,3,-11,111*,-2,15,0
CC(=O)N(c1ccc(Cl)cc1)c1cn(C(C)=O)c2ccccc12,-2,-6,6,-5,7,0
O=C(NNC(=S)NC(=O)c1ccccc1)c1ccc([N+](=O)[O-])cc1,-3,12,84*,-9,2,0
O=C(NNC(=S)NC(=O)c1ccc(Br)cc1)c1ccc([N+](=O)[O-])cc1,-2,5,87*,-3,9,0
CC(C)(C)c1ccc(CN2N=Nc3ccccc3S2(=O)=O)cc1,2,51*,1,-5,-1,0
Cc1[nH]c2ccccc2c1C1=CC(=O)C=CC1=O,-3,6,·,-2,20,·
CCN(CC)S(=O)(=O)c1ccc(NC(=O)c2ccccc2N(C)S(C)(=O)=O)cc1,0,·,1,-3,2,0
COc1ccc(C(C)(C)C)cc1NC(=O)COC(=O)c1cc(SC)ccc1Cl,-1,·,5,-3,4,0
CC(=O)c1cc(C#N)c(N2CCCC2)nc1C,-2,-7,93*,-4,-8,0
CCc1nc2c(OCc3ccc(Cl)cc3Cl)cccn2c1N(C)C(C)=O,0,-7,·,-7,7,·

# Screening results (PubChem)
